From ChEMBL document CHEMBL1255424, “Antistaphylococcal activity of ACHN-490 tested alone and in combination with other agents by time-kill assay” (2010)
Values after ≈ are worked out from the molar mass of the structure shown.

Legend:
Type in all cases: functional
Staphylococcus aureus [1] = assay: Antibacterial activity against vancomycin-hetero-intermediate Staphylococcus aureus after 24 hrs by modified broth macrodilution method
Method in brief: (§1)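 MIC read after 24 h incubation by modified broth macrodilution, validated per CLSI recommendations, against recent clinical MRSA isolates (hospital- and community-acquired, hVISA, VISA, VRSA). Daptomycin tests ran in Mueller-Hinton broth with added calcium.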

Staphylococcus aureus [2] = assay: Antibacterial activity against community-acquired methicillin-resistant panton-valentine leukocidin-positive Staphylococcus aureus isolate 950 after 24 hrs by modified broth macrodilution method; conditions: isolate 950, 24 h; method in brief: as §1
Staphylococcus aureus [3] = assay: Antibacterial activity against vancomycin-intermediate Staphylococcus aureus isolate 1012 after 24 hrs by modified broth macrodilution method; conditions: isolate 1012, 24 h; method in brief: as §1
Staphylococcus aureus [4] = assay: Antibacterial activity against vancomycin-resistant Staphylococcus aureus isolate 509 after 24 hrs by modified broth macrodilution method; conditions: isolate 509, 24 h; method in brief: as §1
Staphylococcus aureus [5] = assay: Antibacterial activity against community-acquired methicillin-resistant panton-valentine leukocidin-positive Staphylococcus aureus isolate 1468 after 24 hrs by modified broth macrodilution method; conditions: isolate 1468, 24 h; method in brief: as §1
Staphylococcus aureus [6] = assay: Antibacterial activity against vancomycin-resistant Staphylococcus aureus after 24 hrs by modified broth macrodilution method; method in brief: as §1
Staphylococcus aureus [7] = assay: Antibacterial activity against hospital-acquired methicillin-resistant Staphylococcus aureus isolate 1867 after 24 hrs by modified broth macrodilution method; conditions: isolate 1867, 24 h; method in brief: as §1
Staphylococcus aureus [8] = assay: Antibacterial activity against vancomycin-intermediate Staphylococcus aureus isolate 1014 after 24 hrs by modified broth macrodilution method; conditions: isolate 1014, 24 h; method in brief: as §1
Staphylococcus aureus [9] = assay: Antibacterial activity against community-acquired methicillin-resistant panton-valentine leukocidin-positive Staphylococcus aureus isolate 813 after 24 hrs by modified broth macrodilution method; conditions: isolate 813, 24 h; method in brief: as §1
Staphylococcus aureus [10] = assay: Antibacterial activity against vancomycin-hetero-intermediate Staphylococcus aureus isolate 873 after 24 hrs by modified broth macrodilution method; conditions: isolate 873, 24 h; method in brief: as §1
Staphylococcus aureus [11] = assay: Antibacterial activity against vancomycin-intermediate Staphylococcus aureus isolate 1016 after 24 hrs by modified broth macrodilution method; conditions: isolate 1016, 24 h; method in brief: as §1
Staphylococcus aureus [12] = assay: Antibacterial activity against community-acquired methicillin-resistant panton-valentine leukocidin-positive Staphylococcus aureus isolate 1469 after 24 hrs by modified broth macrodilution method; conditions: isolate 1469, 24 h; method in brief: as §1
Staphylococcus aureus [13] = assay: Antibacterial activity against vancomycin-intermediate Staphylococcus aureus isolate 511 after 24 hrs by modified broth macrodilution method; conditions: isolate 511, 24 h; method in brief: as §1
Staphylococcus aureus [14] = assay: Antibacterial activity against hospital-acquired methicillin-resistant Staphylococcus aureus isolate 1806 after 24 hrs by modified broth macrodilution method; conditions: isolate 1806, 24 h; method in brief: as §1
Staphylococcus aureus [15] = assay: Antibacterial activity against vancomycin-intermediate Staphylococcus aureus isolate 1005 after 24 hrs by modified broth macrodilution method; conditions: isolate 1005, 24 h; method in brief: as §1
Staphylococcus aureus [16] = assay: Antibacterial activity against vancomycin-intermediate Staphylococcus aureus after 24 hrs by modified broth macrodilution method; method in brief: as §1
Staphylococcus aureus [17] = assay: Antibacterial activity against vancomycin-resistant Staphylococcus aureus isolate 1263 after 24 hrs by modified broth macrodilution method; conditions: isolate 1263, 24 h; method in brief: as §1
Staphylococcus aureus [18] = assay: Antibacterial activity against vancomycin-resistant Staphylococcus aureus isolate 557 after 24 hrs by modified broth macrodilution method; conditions: isolate 557, 24 h; method in brief: as §1
Staphylococcus aureus [19] = assay: Antibacterial activity against vancomycin-resistant Staphylococcus aureus isolate 510 after 24 hrs by modified broth macrodilution method; conditions: isolate 510, 24 h; method in brief: as §1
Staphylococcus aureus [20] = assay: Antibacterial activity against community-acquired methicillin-resistant panton-valentine leukocidin-positive Staphylococcus aureus isolate 1471 after 24 hrs by modified broth macrodilution method; conditions: isolate 1471, 24 h; method in brief: as §1
Staphylococcus aureus [21] = assay: Antibacterial activity against vancomycin-intermediate Staphylococcus aureus isolate 1007 after 24 hrs by modified broth macrodilution method; conditions: isolate 1007, 24 h; method in brief: as §1
Staphylococcus aureus [22] = assay: Antibacterial activity against hospital-acquired methicillin-resistant Staphylococcus aureus isolate 1851 after 24 hrs by modified broth macrodilution method; conditions: isolate 1851, 24 h; method in brief: as §1
Staphylococcus aureus [23] = assay: Antibacterial activity against hospital-acquired methicillin-resistant Staphylococcus aureus isolate 1838 after 24 hrs by modified broth macrodilution method; conditions: isolate 1838, 24 h; method in brief: as §1
Staphylococcus aureus [24] = assay: Antibacterial activity against community-acquired methicillin-resistant panton-valentine leukocidin-positive Staphylococcus aureus isolate 693 after 24 hrs by modified broth macrodilution method; conditions: isolate 693, 24 h; method in brief: as §1
Staphylococcus aureus [25] = assay: Antibacterial activity against vancomycin-intermediate Staphylococcus aureus isolate 1008 after 24 hrs by modified broth macrodilution method; conditions: isolate 1008, 24 h; method in brief: as §1
Staphylococcus aureus [26] = assay: Antibacterial activity against hospital-acquired methicillin-resistant Staphylococcus aureus isolate 1743 after 24 hrs by modified broth macrodilution method; conditions: isolate 1743, 24 h; method in brief: as §1
Staphylococcus aureus [27] = assay: Antibacterial activity against vancomycin-intermediate Staphylococcus aureus isolate 1006 after 24 hrs by modified broth macrodilution method; conditions: isolate 1006, 24 h; method in brief: as §1
Staphylococcus aureus [28] = assay: Antibacterial activity against methicillin-resistant Staphylococcus aureus isolate 2003 after 24 hrs by modified broth macrodilution method; conditions: isolate 2003, 24 h; method in brief: as §1
Staphylococcus aureus [29] = assay: Antibacterial activity against hospital-acquired methicillin-resistant Staphylococcus aureus isolate 1766 after 24 hrs by modified broth macrodilution method; conditions: isolate 1766, 24 h; method in brief: as §1
Staphylococcus aureus [30] = assay: Antibacterial activity against vancomycin-intermediate Staphylococcus aureus isolate 1013 after 24 hrs by modified broth macrodilution method; conditions: isolate 1013, 24 h; method in brief: as §1
Staphylococcus aureus [31] = assay: Antibacterial activity against community-acquired methicillin-resistant panton-valentine leukocidin-positive Staphylococcus aureus isolate 1472 after 24 hrs by modified broth macrodilution method; conditions: isolate 1472, 24 h; method in brief: as §1
Staphylococcus aureus [32] = assay: Antibacterial activity against community-acquired methicillin-resistant panton-valentine leukocidin-positive Staphylococcus aureus isolate 593 after 24 hrs by modified broth macrodilution method; conditions: isolate 593, 24 h; method in brief: as §1
Staphylococcus aureus [33] = assay: Antibacterial activity against hospital-acquired methicillin-resistant Staphylococcus aureus isolate 1776 after 24 hrs by modified broth macrodilution method; conditions: isolate 1776, 24 h; method in brief: as §1
Staphylococcus aureus [34] = assay: Antibacterial activity against vancomycin-intermediate Staphylococcus aureus isolate 1984 after 24 hrs by modified broth macrodilution method; conditions: isolate 1984, 24 h; method in brief: as §1
Staphylococcus aureus [35] = assay: Antibacterial activity against community-acquired methicillin-resistant panton-valentine leukocidin-positive Staphylococcus aureus isolate 815 after 24 hrs by modified broth macrodilution method; conditions: isolate 815, 24 h; method in brief: as §1
Staphylococcus aureus [36] = assay: Antibacterial activity against community-acquired methicillin-resistant panton-valentine leukocidin-negative Staphylococcus aureus isolate 1470 after 24 hrs by modified broth macrodilution method; conditions: isolate 1470, 24 h; method in brief: as §1
Staphylococcus aureus [37] = assay: Antibacterial activity against vancomycin-hetero-intermediate Staphylococcus aureus isolate 618 after 24 hrs by modified broth macrodilution method; conditions: isolate 618, 24 h; method in brief: as §1
Staphylococcus aureus [38] = assay: Antibacterial activity against vancomycin-intermediate Staphylococcus aureus isolate 1004 after 24 hrs by modified broth macrodilution method; conditions: isolate 1004, 24 h; method in brief: as §1
Staphylococcus aureus [39] = assay: Antibacterial activity against vancomycin-intermediate Staphylococcus aureus isolate 1009 after 24 hrs by modified broth macrodilution method; conditions: isolate 1009, 24 h; method in brief: as §1
Staphylococcus aureus [40] = assay: Antibacterial activity against hospital-acquired methicillin-resistant Staphylococcus aureus isolate 1751 after 24 hrs by modified broth macrodilution method; conditions: isolate 1751, 24 h; method in brief: as §1
Staphylococcus aureus [41] = assay: Antibacterial activity against vancomycin-intermediate Staphylococcus aureus isolate 1287 after 24 hrs by modified broth macrodilution method; conditions: isolate 1287, 24 h; method in brief: as §1
Staphylococcus aureus [42] = assay: Antibacterial activity against vancomycin-intermediate Staphylococcus aureus isolate 1003 after 24 hrs by modified broth macrodilution method; conditions: isolate 1003, 24 h; method in brief: as §1
Staphylococcus aureus [43] = assay: Antibacterial activity against vancomycin-susceptible Staphylococcus aureus after 24 hrs by modified broth macrodilution method
Method in brief: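 MICs determined in recent clinical MRSA isolates by a modified broth macrodilution method per CLSI recommendations, with 24 h incubation. Daptomycin tests used Mueller-Hinton broth supplemented with calcium. Value is the lowest inhibitory drug concentration.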

Staphylococcus aureus [44] = assay: Antibacterial activity against vancomycin-intermediate Staphylococcus aureus isolate 1011 after 24 hrs by modified broth macrodilution method; conditions: isolate 1011, 24 h; method in brief: as §1
Staphylococcus aureus [45] = assay: Antibacterial activity against vancomycin-intermediate Staphylococcus aureus isolate 1015 after 24 hrs by modified broth macrodilution method; conditions: isolate 1015, 24 h; method in brief: as §1
Staphylococcus aureus [46] = assay: Antibacterial activity against vancomycin-intermediate Staphylococcus aureus isolate 555 after 24 hrs by modified broth macrodilution method; conditions: isolate 555, 24 h; method in brief: as §1
Staphylococcus aureus [47] = assay: Antibacterial activity against vancomycin-intermediate Staphylococcus aureus isolate 1010 after 24 hrs by modified broth macrodilution method; conditions: isolate 1010, 24 h; method in brief: as §1
Staphylococcus aureus [48] = assay: Antibacterial activity against hospital-acquired methicillin-resistant Staphylococcus aureus isolate 1808 after 24 hrs by modified broth macrodilution method; conditions: isolate 1808, 24 h; method in brief: as §1
Staphylococcus aureus [49] = assay: Antibacterial activity against vancomycin-resistant Staphylococcus aureus isolate 1264 after 24 hrs by modified broth macrodilution method; conditions: isolate 1264, 24 h; method in brief: as §1
Staphylococcus aureus [50] = assay: Antibacterial activity against vancomycin-intermediate Staphylococcus aureus isolate 770 after 24 hrs by modified broth macrodilution method; conditions: isolate 770, 24 h; method in brief: as §1
Staphylococcus aureus [51] = assay: Antibacterial activity against vancomycin-intermediate Staphylococcus aureus isolate 1017 after 24 hrs by modified broth macrodilution method; conditions: isolate 1017, 24 h; method in brief: as §1

## CN[C@@H]1[C@@H](O)[C@@](C)(O[C@@H]2[C@@H](O)[C@H](O[C@H]3OC(CNCCO)=CC[C@H]3N)[C@@H](N)C[C@H]2NC(=O)[C@H](O)CCN)OC[C@]1(C)O
Staphylococcus aureus [1]
  MIC: 1 µg/mL (≈ 1.65 µM)
Staphylococcus aureus [2]
  MIC: 4 µg/mL (≈ 6.59 µM)
Staphylococcus aureus [3]
  MIC: 2 µg/mL (≈ 3.3 µM)
Staphylococcus aureus [4]
  MIC: 1 µg/mL (≈ 1.65 µM)
Staphylococcus aureus [5]
  MIC: 4 µg/mL (≈ 6.59 µM)
Staphylococcus aureus [6]
  MIC: 0.5 µg/mL (≈ 0.824 µM)
Staphylococcus aureus [7]
  MIC: 4 µg/mL (≈ 6.59 µM)
Staphylococcus aureus [8]
  MIC: 2 µg/mL (≈ 3.3 µM)
Staphylococcus aureus [9]
  MIC: 4 µg/mL (≈ 6.59 µM)
Staphylococcus aureus [10]
  MIC: 1 µg/mL (≈ 1.65 µM)
Staphylococcus aureus [11]
  MIC: 2 µg/mL (≈ 3.3 µM)
Staphylococcus aureus [12]
  MIC: 4 µg/mL (≈ 6.59 µM)
Staphylococcus aureus [13]
  MIC: 2 µg/mL (≈ 3.3 µM)
Staphylococcus aureus [14]
  MIC: 2 µg/mL (≈ 3.3 µM)
Staphylococcus aureus [15]
  MIC: 2 µg/mL (≈ 3.3 µM)
Staphylococcus aureus [16]
  MIC: 1 µg/mL (≈ 1.65 µM)
Staphylococcus aureus [17]
  MIC: 2 µg/mL (≈ 3.3 µM)
Staphylococcus aureus [18]
  MIC: 0.5 µg/mL (≈ 0.824 µM)
Staphylococcus aureus [19]
  MIC: 1 µg/mL (≈ 1.65 µM)
Staphylococcus aureus [20]
  MIC: 4 µg/mL (≈ 6.59 µM)
Staphylococcus aureus [21]
  MIC: 1 µg/mL (≈ 1.65 µM)
Staphylococcus aureus [22]
  MIC: 4 µg/mL (≈ 6.59 µM)
Staphylococcus aureus [23]
  MIC: 2 µg/mL (≈ 3.3 µM)
Staphylococcus aureus [24]
  MIC: 2 µg/mL (≈ 3.3 µM)
Staphylococcus aureus [25]
  MIC: 2 µg/mL (≈ 3.3 µM)
Staphylococcus aureus [26]
  MIC: 2 µg/mL (≈ 3.3 µM)
Staphylococcus aureus [27]
  MIC: 4 µg/mL (≈ 6.59 µM)
Staphylococcus aureus [28]
  MIC: 8 µg/mL (≈ 13.2 µM)
Staphylococcus aureus [29]
  MIC: 2 µg/mL (≈ 3.3 µM)
Staphylococcus aureus [30]
  MIC: 2 µg/mL (≈ 3.3 µM)
Staphylococcus aureus [31]
  MIC: 2 µg/mL (≈ 3.3 µM)
Staphylococcus aureus [32]
  MIC: 4 µg/mL (≈ 6.59 µM)
Staphylococcus aureus [33]
  MIC: 4 µg/mL (≈ 6.59 µM)
Staphylococcus aureus [34]
  MIC: 4 µg/mL (≈ 6.59 µM)
Staphylococcus aureus [35]
  MIC: 4 µg/mL (≈ 6.59 µM)
Staphylococcus aureus [36]
  MIC: 2 µg/mL (≈ 3.3 µM)
Staphylococcus aureus [37]
  MIC: 1 µg/mL (≈ 1.65 µM)
Staphylococcus aureus [38]
  MIC: 4 µg/mL (≈ 6.59 µM)
Staphylococcus aureus [39]
  MIC: 2 µg/mL (≈ 3.3 µM)
Staphylococcus aureus [40]
  MIC: 2 µg/mL (≈ 3.3 µM)
Staphylococcus aureus [41]
  MIC: 4 µg/mL (≈ 6.59 µM)
Staphylococcus aureus [42]
  MIC: 1 µg/mL (≈ 1.65 µM)
Staphylococcus aureus [43]
  MIC: 2 µg/mL (≈ 3.3 µM)
Staphylococcus aureus [44]
  MIC: 2 µg/mL (≈ 3.3 µM)
Staphylococcus aureus [45]
  MIC: 4 µg/mL (≈ 6.59 µM)
Staphylococcus aureus [46]
  MIC: 4 µg/mL (≈ 6.59 µM)
Staphylococcus aureus [47]
  MIC: 1 µg/mL (≈ 1.65 µM)
Staphylococcus aureus [48]
  MIC: 2 µg/mL (≈ 3.3 µM)
Staphylococcus aureus [49]
  MIC: 1 µg/mL (≈ 1.65 µM)
Staphylococcus aureus [50]
  MIC: 2 µg/mL (≈ 3.3 µM)
Staphylococcus aureus [51]
  MIC: 2 µg/mL (≈ 3.3 µM)
